By IC50 is commonly meant the concentration that gives 50% inhibition. Lower therefore signals higher potency.

Data on 21 molecules can be found in ChEMBL document CHEMBL1153359, “Synthesis and biological evaluation of N4-(hetero)arylsulfonylquinoxalinones as HIV-1 reverse transcriptase inhibitors” (Bioorg Med Chem, 2009).

SMILES strings stand for the structures. A value given as a limit tells only on which side of the number the result lay.

The test deals with Human immunodeficiency virus 1. Nature of the test: Inhibition of HIV1 replication in human 293T cells preincubated 15 mins prior to infection measured after 48 hrs postinfection by luciferase reporter gene assay. In kind it is functional, organism-based. The conditions noted are these: Human immunodeficiency virus 1, HEK-293T. An outline of the steps:
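Pseudotyped virus was made by co-transfecting 293 cells with the env-deficient HIV-1 luciferase vector pNL4-3.luc.R-E- and a VSV-G plasmid (modified calcium phosphate method). 293ET target cells were seeded at 6 × 10⁴ per well the day before infection. Compound was added 15 min before the VSVG/HIV-1 virus, with a solvent-only control. Cells were lysed 48 h post-infection.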

In the case of `O=C1CN(S(=O)(=O)c2cccc3cccnc23)c2cc(F)ccc2N1`, the IC50 is 980 nM.

`CC1C(=O)Nc2ccc(F)cc2N1S(=O)(=O)c1cccc2cccnc12` (stereo unspecified): the half-inhibitory concentration (IC50) came to 7000 nM.

Molecule `CCC1C(=O)Nc2ccc(Cl)cc2N1S(=O)(=O)c1cccc2cccnc12` (stereo unspecified) gave an IC50 of over 100000 nM.

In turn, `COC(=O)c1sccc1S(=O)(=O)N1CC(=O)Nc2ccc(Cl)cc21` registered an IC50 of 830 nM. This counts as sub-micromolar.

Turning to `COC(=O)c1sccc1S(=O)(=O)N1c2cc(Cl)ccc2NC(=O)C1C` (stereo unspecified), the midpoint of inhibition, the IC50, lay at 200 nM.

`CCC1C(=O)Nc2ccc(Cl)cc2N1S(=O)(=O)c1ccsc1C(=O)OC` (stereo unspecified) gave a half-inhibitory concentration (IC50) of 6300 nM.

Turning to `COC(=O)c1sccc1S(=O)(=O)N1CC(=O)Nc2cc(C(F)(F)F)ccc21`, the concentration for half-maximal inhibition (IC50) is over 100000 nM.

In turn, `O=C1CN(S(=O)(=O)c2cccc3cccnc23)c2ccc(C(F)(F)F)cc2N1` registered an IC50 of over 100000 nM.

`COC(=O)CC1C(=O)Nc2ccc(F)cc2N1S(=O)(=O)c1ccsc1C(=O)OC` (stereo unspecified) yielded a concentration for half-maximal inhibition (IC50) of over 100000 nM.

With `CC1C(=O)Nc2ccc(F)cc2N1S(=O)(=O)c1cc(Cl)sc1Cl` (stereo unspecified), the 50% inhibitory concentration (IC50) is over 100000 nM.

In turn, `CCC1C(=O)Nc2ccc(F)cc2N1S(=O)(=O)c1ccsc1C(=O)OC` (stereo unspecified) showed an IC50 of 5000 nM.

In turn, `N#Cc1cccc(S(=O)(=O)N2CC(=O)Nc3ccc(F)cc32)c1` showed an IC50 of over 100000 nM.

Regarding `O=C1CN(S(=O)(=O)c2cccc3cccnc23)c2cc(Cl)ccc2N1`, the concentration for half-maximal inhibition (IC50) was 330 nM. This counts as sub-micromolar.

Regarding `CC1C(=O)Nc2ccc(F)cc2N1S(=O)(=O)c1cccc(C#N)c1` (stereo unspecified), inhibition was half-maximal at 55000 nM (IC50).

With `COC(=O)c1sccc1S(=O)(=O)N1CC(=O)Nc2ccc(F)cc21`, the IC50 was determined as 2020 nM.

With `COC(=O)c1sccc1S(=O)(=O)N1c2cc(F)ccc2NC(=O)C1C` (stereo unspecified), the IC50 came to 200 nM.

Molecule `CC1C(=O)Nc2ccc(Cl)cc2N1S(=O)(=O)c1cccc2cccnc12` (stereo unspecified) displayed a half-inhibitory concentration (IC50) of 650 nM.

Take `CC1C(=O)Nc2ccc(F)cc2N1S(=O)(=O)c1ccc([N+](=O)[O-])cc1` (stereo unspecified): the IC50 was over 100000 nM.

`COC(=O)c1sccc1S(=O)(=O)N1c2cc(F)ccc2NC(=O)C1CCSC` (stereo unspecified) showed a half-maximal inhibitory concentration (IC50) of over 100000 nM.

In turn, `O=C1Nc2ccc(Cl)cc2[C@@](C#CC2CC2)(C(F)(F)F)O1` [EFAVIRENZ] showed an IC50 of 1.3 nM.

Molecule `Cc1cn([C@H]2C[C@H](N=[N+]=[N-])[C@@H](CO)O2)c(=O)[nH]c1=O` [ZIDOVUDINE] came in with a half-maximal inhibitory concentration (IC50) of 48 nM.
